Experimental data: paper PMC5846678 (Bioorganic & medicinal chemistry letters, 2017)

How the values were obtained:
[1] = pharmacokinetic analysis, DIPG mice models; cited from earlier work
IGF1R/IR [2] = assay: microPET imaging in mice; format: in vivo, C57BL/6 mice
How it was run: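 Male C57BL/6 mice (N = 2) under anaesthesia on an Inveon microPET. The 18F-labelled test compound was formulated in 5% ethanol/normal saline and sterile-filtered. 0.2 ± 0.05 mCi was given via tail vein at the start of acquisition. A 68Ge transmission scan was used for attenuation correction. List-mode data were collected for 60 min, Fourier-rebinned, reconstructed by filtered back-projection and expressed as nCi/cc. Images were summed 0–10 and 0–60 min. ROI time-activity curves were drawn for brain, heart, muscle and thalamus.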

IGF1R/IR [3] = assay: biodistribution in rats 120 min post injection; format: in vivo, Sprague-Dawley rats
IGF1R/IR [4] = assay: microPET imaging in rats; format: in vivo, Sprague-Dawley rats; settings: time frames 1-10 min and 81-90 min, tail vein injection
How it was run: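 Anaesthetised male Sprague-Dawley rats (N = 2) were imaged on an Inveon microPET after tail-vein injection of 0.2 ± 0.05 mCi 18F-labelled test compound in 5% ethanol/normal saline, with acquisition starting at injection. A 68Ge transmission scan provided attenuation correction. List-mode data were collected for 90 min, Fourier-rebinned, reconstructed by filtered back-projection and expressed as nCi/cc. Coronal images were summed 0–10 and 81–90 min. ROI time-activity curves covered heart, muscles and brain.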

IGF1R = settings: autoradiography; cited from earlier work

Row | SMILES | concentration in tumor tissue [1] | brain activity of the radiotracer (IGF1R/IR [2]; microPET) | uptake in heart (IGF1R/IR [2]; microPET) | uptake in muscles (IGF1R/IR [2]; microPET) | time of peak brain level of activity post-injection (IGF1R/IR [2]; microPET time activity curves) | binding in lung (IGF1R/IR [3]) | binding in spleen (IGF1R/IR [3]) | binding in stomach (IGF1R/IR [3]) | bone uptake ([18F]defluorination) (IGF1R/IR [3]) | radioactivity in brain (IGF1R/IR [3]) | uptake in heart (IGF1R/IR [3]) | uptake in large intestine (IGF1R/IR [3]) | uptake in liver (IGF1R/IR [3]) | uptake in pancreas (IGF1R/IR [3]) | uptake in small intestine (IGF1R/IR [3]) | radioligand accumulation in brain (IGF1R/IR [4]) | binding in grade IV glioblastoma (GBM) in comparison to control brain tissues (IGF1R) [times]
1 | C[C@@]1(C(=O)Nc2ccc(F)nc2)CCCN1c1nc(Nc2cc(C3CC3)n[nH]2)c2cccn2n1 [BMS-754807] | low concentration | – | – | – | – | – | – | – | – | – | – | – | – | – | – | – | –
2 | C[C@@]1(C(=O)Nc2ccc([18F])nc2)CCCN1c1nc(Nc2cc(C3CC3)[nH]n2)c2cccn2n1 [[^18F]BMS-754807] | – | no noticeable brain activity | High uptake | High uptake | less than 1 min | negligible binding | negligible binding | low binding | no bone uptake | low levels of radioactivity | significant uptake | moderate uptake | moderate uptake | significant uptake | unusually higher uptake | negligible | 5.25
